Measurements taken from ChEMBL document CHEMBL1157478, “Pyrrolo[2,1-c][1,4]benzodiazepine-beta-glucuronide prodrugs with a potential for selective therapy of solid tumors by PMT and ADEPT strategies” (Bioorg Med Chem Lett, 2008).
Activity calls are given as the source filed them. No cut-off for these calls is given here.

Experiments:
HT-29 [1] = experiment: Cytotoxicity against human HT29 cells by MTT assay; assay type: functional, cell-based
HT-29 [2] = experiment: Induction of cell shrinkage in human HT29 cells after 2 hrs; assay type: functional, cell-based
How it was run: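 HT-29 adenocarcinoma cells were incubated 2 h with compound alone. Morphology (shrinkage) was examined under the microscope against untreated control cells.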

HT-29 [3] = experiment: Cytotoxicity against human HT29 cells in presence of beta-glucuronidase by MTT assay; assay type: functional, cell-based
HT-29 [4] = experiment: Activation factor, ratio of IC50 for human HT29 cells to IC50 for human HT29 cells in presence of beta-glucuronidase; assay type: functional
HT-29 [5] = experiment: Induction of cell shrinkage in human HT29 cells after 2 hrs in presence of beta-glucuronidase; assay type: functional, cell-based
How it was run: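 HT-29 adenocarcinoma cells were incubated 2 h with compound plus the enzyme beta-glucuronidase. Shrinkage was scored by microscopic examination of cell morphology against untreated control cells.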

Row | SMILES | IC50 (HT-29 [1]) [µmol] | Activity (HT-29 [2]) | IC50 (HT-29 [3]) [µmol] | Ratio IC50 (HT-29 [4]) | Activity (HT-29 [5])
1 | COc1cc2c(cc1O)N=C[C@@H]1CCCN1C2=O | 30.19 | Active |  |  | 
2 | COc1cc2c(cc1OCCCCCOc1cc3c(cc1OC)C(=O)N1CCC[C@H]1C(O)N3C(=O)OCc1ccc(O[C@@H]3O[C@H](C(=O)O)[C@@H](O)[C@H](O)[C@H]3O)c([N+](=O)[O-])c1)NC(=O)[C@@H]1CCCN1C2=O (stereo partly specified) | 2690 |  | 12.88 | 208.85 | 
3 | COc1cc2c(cc1OCCCCCOc1cc3c(cc1OC)C(=O)N1CCC[C@H]1C(=O)N3)N=C[C@@H]1CCCN1C2=O | 8.12 |  |  |  | 
4 | COc1cc2c(cc1OCc1ccccc1)N(C(=O)OCc1ccc(O[C@@H]3O[C@H](C(=O)O)[C@@H](O)[C@H](O)[C@H]3O)c([N+](=O)[O-])c1)C(O)[C@@H]1CCCN1C2=O (stereo partly specified) | 5280 | inactive | 41.68 | 126.67 | Active
